Assays:
Type in all cases: functional
NCI-H23 = assay: Growth inhibition of human NCI-H23 cells at 10 uM after 48 hrs; conditions: NCI-H23, 48 h, read-out: GI
Summary of the method: (§1)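 Single-dose primary screen in the NCI 60 human tumour cell line panel, run at the NCI facility. The panel covers nine subpanels: leukaemia, non-small cell lung, colon, CNS, melanoma, ovarian, renal, prostate and breast. Read-out was percent growth of treated cells, shown as a mean graph and reported as percent growth inhibition.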

PC-3 = assay: Growth inhibition of human PC3 cells at 10 uM after 48 hrs; conditions: PC-3, 48 h, read-out: GI; summary of the method: as §1
T47D = assay: Growth inhibition of human T47D cells at 10 uM after 48 hrs; conditions: read-out: GI
Summary of the method: (§2)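 NCI 60-cell-line disease-oriented human tumor panel, single-dose primary screen at 10 µM. Data given as mean-graph percent growth of treated cells, reported as percent growth inhibition (GI %).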

[1] = Growth inhibition of human SF539 cells at 10 uM after 48 hrs; conditions: SF-539, 48 h, read-out: GI; summary of the method: as §2
TK-10 = assay: Growth inhibition of human TK10 cells at 10 uM after 48 hrs; conditions: TK-10, 48 h, read-out: GI; summary of the method: as §2
MDA-MB-231 = assay: Growth inhibition of human MDA-MB-231 cells at 10 uM after 48 hrs; conditions: MDA-MB-231, 48 h, read-out: GI; summary of the method: as §1
NCI-H322M = assay: Growth inhibition of human NCI-H322M cells at 10 uM after 48 hrs; conditions: read-out: GI; summary of the method: as §1
[2] = Growth inhibition of human RXF393 cells at 10 uM after 48 hrs; conditions: RXF 393, 48 h, read-out: GI; summary of the method: as §1
[3] = Growth inhibition of human OVCAR4 cells at 10 uM after 48 hrs; conditions: OVCAR-4, 48 h, read-out: GI; summary of the method: as §1
OVCAR-3 = assay: Growth inhibition of human OVCAR3 cells at 10 uM after 48 hrs; conditions: OVCAR-3, 48 h, read-out: GI; summary of the method: as §1
[4] = Growth inhibition of human Hs 578T cells at 10 uM after 48 hrs; conditions: read-out: GI; summary of the method: as §1
[5] = Growth inhibition of human OVCAR5 cells at 10 uM after 48 hrs; conditions: OVCAR-5, 48 h, read-out: GI; summary of the method: as §1
SW-620 = assay: Growth inhibition of human SW620 cells at 10 uM after 48 hrs; conditions: SW-620, 48 h, read-out: GI; summary of the method: as §2
SK-OV-3 = assay: Growth inhibition of human SKOV3 cells at 10 uM after 48 hrs; conditions: SK-OV-3, 48 h, read-out: GI; summary of the method: as §2
[6] = Growth inhibition of human HCC2998 cells at 10 uM after 48 hrs; conditions: HCC 2998, 48 h, read-out: GI; summary of the method: as §1
SN12C = assay: Growth inhibition of human SN12C cells at 10 uM after 48 hrs; conditions: read-out: GI; summary of the method: as §2
SK-MEL-28 = assay: Growth inhibition of human SK-MEL-28 cells at 10 uM after 48 hrs; conditions: SK-MEL-28, 48 h, read-out: GI; summary of the method: as §2
MOLT-4 = assay: Growth inhibition of human MOLT4 cells at 10 uM after 48 hrs; conditions: MOLT-4, 48 h, read-out: GI; summary of the method: as §1
SNB-19 = assay: Growth inhibition of human SNB19 cells at 10 uM after 48 hrs; conditions: SNB-19, 48 h, read-out: GI; summary of the method: as §2
[7] = Growth inhibition of human EKVX cells at 10 uM after 48 hrs; conditions: read-out: GI; summary of the method: as §1
K562 = assay: Growth inhibition of human K562 cells at 10 uM after 48 hrs; conditions: K562, 48 h, read-out: GI; summary of the method: as §1
SF-268 = assay: Growth inhibition of human SF268 cells at 10 uM after 48 hrs; conditions: SF-268, 48 h, read-out: GI; summary of the method: as §2
IGROV-1 = assay: Growth inhibition of human IGROV1 cells at 10 uM after 48 hrs; conditions: IGROV-1, 48 h, read-out: GI; summary of the method: as §1
NCI-H226 = assay: Growth inhibition of human NCI-H226 cells at 10 uM after 48 hrs; conditions: NCI-H226, 48 h, read-out: GI; summary of the method: as §1
OVCAR-8 = assay: Growth inhibition of human OVCAR8 cells at 10 uM after 48 hrs; conditions: OVCAR-8, 48 h, read-out: GI; summary of the method: as §1
SK-MEL-2 = assay: Growth inhibition of human SK-MEL-2 cells at 10 uM after 48 hrs; conditions: SK-MEL-2, 48 h, read-out: GI; summary of the method: as §2
[8] = Growth inhibition of human UO31 cells at 10 uM after 48 hrs; conditions: UO-31, 48 h, read-out: GI; summary of the method: as §2
MCF7 = assay: Growth inhibition of human MCF7 cells at 10 uM after 48 hrs; conditions: MCF7, 48 h, read-out: GI; summary of the method: as §1
HT-29 = assay: Growth inhibition of human HT-29 cells at 10 uM after 48 hrs; conditions: HT-29, 48 h, read-out: GI; summary of the method: as §1
HL-60(TB) = assay: Growth inhibition of human HL-60(TB) cells at 10 uM after 48 hrs; conditions: HL-60, 48 h, read-out: GI
Summary of the method: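 NCI 60-cell-line human tumour panel covering nine subpanels (leukaemia, non-small cell lung, colon, CNS, melanoma, ovarian, renal, prostate, breast), run at the NCI facility. Primary screen tested a single dose of each compound. Read-out was percent growth of treated cells versus untreated cells, reported from the mean graph as percentage growth inhibition.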

[9] = Growth inhibition of human NCI-ADR-RES cells at 10 uM after 48 hrs; conditions: read-out: GI; summary of the method: as §1
KM12 = assay: Growth inhibition of human KM12 cells at 10 uM after 48 hrs; conditions: KM12, 48 h, read-out: GI; summary of the method: as §1
CAKI-1 = assay: Growth inhibition of human CAKI-1 cells at 10 uM after 48 hrs; conditions: CAKI-1, 48 h, read-out: GI; summary of the method: as §1
CCRF-CEM = assay: Growth inhibition of human CCRF-CEM cells at 10 uM after 48 hrs; conditions: read-out: GI; summary of the method: as §1
DU-145 = assay: Growth inhibition of human DU145 cells at 10 uM after 48 hrs; conditions: DU-145, 48 h, read-out: GI; summary of the method: as §1
786-0 = assay: Growth inhibition of human 786-0 cells at 10 uM after 48 hrs; conditions: 786-0, 48 h, read-out: GI; summary of the method: as §1
SR = assay: Growth inhibition of human SR cells at 10 uM after 48 hrs; conditions: read-out: GI; summary of the method: as §2
SNB-75 = assay: Growth inhibition of human SNB75 cells at 10 uM after 48 hrs; conditions: SNB-75, 48 h, read-out: GI; summary of the method: as §2

SMILES | inhibition of growth at 10 µM (NCI-H23) [%] | inhibition of growth at 10 µM (PC-3) [%] | inhibition of growth at 10 µM (T47D) [%] | inhibition of growth at 10 µM [1] [%] | inhibition of growth at 10 µM (TK-10) [%] | inhibition of growth at 10 µM (MDA-MB-231) [%] | inhibition of growth at 10 µM (NCI-H322M) [%] | inhibition of growth at 10 µM [2] [%] | inhibition of growth at 10 µM [3] [%] | inhibition of growth at 10 µM (OVCAR-3) [%] | inhibition of growth at 10 µM [4] [%] | inhibition of growth at 10 µM [5] [%] | inhibition of growth at 10 µM (SW-620) [%] | inhibition of growth at 10 µM (SK-OV-3) [%] | inhibition of growth at 10 µM [6] [%] | inhibition of growth at 10 µM (SN12C) [%] | inhibition of growth at 10 µM (SK-MEL-28) [%] | inhibition of growth at 10 µM (MOLT-4) [%] | inhibition of growth at 10 µM (SNB-19) [%] | inhibition of growth at 10 µM [7] [%] | also measured
COc1ccc(/C=C2\CCCc3c2nc(C)nc3-c2ccc(OC)cc2)cc1 | < 30 | < 30 | < 30 | < 30 | < 30 | < 30 | < 30 | < 30 | < 30 | < 30 | < 30 | < 30 | < 30 | < 30 | < 30 | < 30 | < 30 | < 30 | < 30 | < 30 | inhibition of growth at 10 µM (K562): < 30%; inhibition of growth at 10 µM (SF-268): < 30%; inhibition of growth at 10 µM (IGROV-1): < 30%; inhibition of growth at 10 µM (NCI-H226): < 30%; inhibition of growth at 10 µM (OVCAR-8): < 30%; inhibition of growth at 10 µM (SK-MEL-2): < 30%; inhibition of growth at 10 µM [8]: < 30%; inhibition of growth at 10 µM (MCF7): < 30%; inhibition of growth at 10 µM (HT-29): < 30%; inhibition of growth at 10 µM (HL-60(TB)): < 30%; inhibition of growth at 10 µM [9]: < 30%; inhibition of growth at 10 µM (KM12): < 30%; inhibition of growth at 10 µM (CAKI-1): < 30%; inhibition of growth at 10 µM (CCRF-CEM): < 30%; inhibition of growth at 10 µM (DU-145): < 30%; inhibition of growth at 10 µM (786-0): < 30%; inhibition of growth at 10 µM (SR): < 30%; inhibition of growth at 10 µM (SNB-75): < 30%
Cc1nc2c(c(-c3ccc(Cl)cc3)n1)CCC/C2=C\c1ccc(Cl)cc1 | < 30 | < 30 | < 30 | < 30 | < 30 | < 30 | < 30 | < 30 | < 30 | < 30 | < 30 | < 30 | < 30 | < 30 | 58.5 | < 30 | < 30 | < 30 | < 30 | < 30 | inhibition of growth at 10 µM (K562): < 30%; inhibition of growth at 10 µM (SF-268): < 30%; inhibition of growth at 10 µM (IGROV-1): < 30%; inhibition of growth at 10 µM (NCI-H226): < 30%; inhibition of growth at 10 µM (OVCAR-8): < 30%; inhibition of growth at 10 µM (SK-MEL-2): < 30%; inhibition of growth at 10 µM [8]: < 30%; inhibition of growth at 10 µM (MCF7): 68.7%; inhibition of growth at 10 µM (HT-29): 45.6%; inhibition of growth at 10 µM (HL-60(TB)): < 30%; inhibition of growth at 10 µM [9]: < 30%; inhibition of growth at 10 µM (KM12): 62%; inhibition of growth at 10 µM (CAKI-1): < 30%; inhibition of growth at 10 µM (CCRF-CEM): < 30%; inhibition of growth at 10 µM (DU-145): < 30%; inhibition of growth at 10 µM (786-0): < 30%; inhibition of growth at 10 µM (SR): < 30%; inhibition of growth at 10 µM (SNB-75): < 30%

— ChEMBL document CHEMBL3112482, “Nonclassical antifolates, part 5. Benzodiazepine analogs as a new class of DHFR inhibitors: synthesis, antitumor testing and molecular modeling study” (Eur J Med Chem, 2014)
